Measurements as given in ChEMBL document CHEMBL1132930, “Characterization of the binding site of the histamine H(3) receptor. 2. Synthesis, in vitro pharmacology, and QSAR of a series of monosubstituted benzyl analogues of thioperamide” (J Med Chem, 2000).

Key:
Histamine H3 receptor = Histamine H3 receptor (Cavia porcellus, UniProt Q9JI35); experiment: In vitro histamine H3 receptor antagonist activity was determined on guinea pig jejunum; type: functional, tissue-based; conditions: read-out: pA2 (converted)
Summary of the method: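 Guinea pig jejunum preparations, electrically stimulated to give contractile responses (acetylcholine release). H3 agonists inhibit these responses in a concentration-dependent way. Antagonist pA2 derived from that agonist inhibition, per a previously described method.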

[1] = molecular target: Histamine H3 receptor (Cavia porcellus) (UniProt Q9JI35); conditions: Jejunum
Histamine H3 receptor (Cavia porcellus), sequence (Q9JI35 whole entry): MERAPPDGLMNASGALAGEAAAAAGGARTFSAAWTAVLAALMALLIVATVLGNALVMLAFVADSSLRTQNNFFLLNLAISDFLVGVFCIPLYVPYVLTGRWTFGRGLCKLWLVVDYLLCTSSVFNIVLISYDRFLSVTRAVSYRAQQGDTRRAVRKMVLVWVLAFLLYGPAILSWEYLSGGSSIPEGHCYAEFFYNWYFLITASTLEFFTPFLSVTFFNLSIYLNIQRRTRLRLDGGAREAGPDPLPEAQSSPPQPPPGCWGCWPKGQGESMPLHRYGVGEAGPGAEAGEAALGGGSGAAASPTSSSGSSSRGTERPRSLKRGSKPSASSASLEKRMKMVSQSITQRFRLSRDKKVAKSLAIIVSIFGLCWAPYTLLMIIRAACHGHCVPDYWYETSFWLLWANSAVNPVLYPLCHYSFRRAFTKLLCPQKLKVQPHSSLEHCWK

Histamine H3 receptor, sequence (Q9JI35 whole entry): as above

`S=C(NCc1cccc(Br)c1)N1CCC(c2c[nH]cn2)CC1` was tested, and the Kb (Histamine H3 receptor) was 33.9 nM.

`S=C(NCc1cccc(I)c1)N1CCC(c2c[nH]cn2)CC1` was tested, and the Kb (Histamine H3 receptor) was 15.8 nM.

`S=C(NCc1ccccc1Cl)N1CCC(c2cnc[nH]2)CC1` showed a Kb (Histamine H3 receptor) of 6.17 nM.

With `S=C(NCc1cccc(Cl)c1)N1CCC(c2c[nH]cn2)CC1` the Kb (Histamine H3 receptor) was 38.9 nM.

For `CC(C)(C)c1ccccc1C/N=C(\S)N1CCC(c2c[nH]cn2)CC1`, the Kb (Histamine H3 receptor) was 28.8 nM.

`Fc1cccc(C/N=C(\S)N2CCC(c3c[nH]cn3)CC2)c1` showed a Kb (Histamine H3 receptor) of 363 nM.

`Fc1ccc(C/N=C(\S)N2CCC(c3c[nH]cn3)CC2)cc1` was tested, and the Kb (Histamine H3 receptor) was 562 nM.

Compound `S=C(NCc1ccc(Cl)cc1)N1CCC(c2c[nH]cn2)CC1` has a Kb (Histamine H3 receptor) of 61.7 nM.

In the case of `S=C(NCc1ccccc1Br)N1CCC(c2c[nH]cn2)CC1`, the Kb (Histamine H3 receptor) is reported as 14.5 nM.

Work on `S=C(NCc1ccc(I)cc1)N1CCC(c2c[nH]cn2)CC1` yielded a Kb (Histamine H3 receptor) of 166 nM.

`Cc1ccccc1C/N=C(\S)N1CCC(c2c[nH]cn2)CC1` showed a Kb (Histamine H3 receptor) of 95.5 nM.

`S=C(NCc1ccccc1I)N1CCC(c2c[nH]cn2)CC1` gave a Kb (Histamine H3 receptor) of 7.41 nM.

For `S=C(NCc1ccc(Br)cc1)N1CCC(c2c[nH]cn2)CC1`, the Kb (Histamine H3 receptor) was 339 nM.

Compound `Fc1ccccc1C/N=C(\S)N1CCC(c2c[nH]cn2)CC1` has a Kb (Histamine H3 receptor) of 912 nM.

For `C[C@@H](N)Cc1c[nH]cn1`, the pD2 [1] was 7.8.

With `S=C(NCc1ccccc1)N1CCC(c2c[nH]cn2)CC1` the Kb (Histamine H3 receptor) was 47.9 nM.
